Source: publication PMC8247405 (British Journal of Clinical Pharmacology, 2020)

Tests used:
[1] = Plasma pharmacokinetics of SAR247799 in diabetic rats, 5-week chow dosing; type: in vivo, Zucker diabetic fatty (ZDF) rats; conditions: ZDF rats; for C (plasma concentration), mean / C (plasma concentration), median: 5 weeks postdosing; for AUC 0–24, mean / AUC 0–24, median: AUC0–24 = C × 24
In short: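 ZDF rats received test compound in chow at 0.002, 0.007 or 0.0245% w/w for 5 weeks. Plasma taken at 5 weeks was assayed by LC-MS/MS. AUC0–24 was computed as C × 24, taking the 5-week concentration as the average over the dosing interval.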

[2] = system: Zucker diabetic fatty (ZDF) rats; test: Peripheral blood lymphocyte count in ZDF rats; type: in vivo, rat; conditions: 5 weeks
In short: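 Male ZDF Fa/Fa rats, randomised by body weight at 9 weeks to control chow or chow with test compound at 0.002, 0.007 or 0.0245% w/w for 5 weeks; lean Fa/+ rats on control chow served as reference. Caudal-vein K₂-EDTA blood was taken under 1.5–2% isoflurane at baseline and 5 weeks. Lymphocytes were counted in fresh blood. Analysis was blinded, with 1-way ANOVA and Dunnett's test versus ZDF control.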

[3] = system: Zucker diabetic fatty (ZDF) rats; test: Heart rate in ZDF rats; type: in vivo, rat; conditions: low, intermediate and high dose, 5 weeks
[4] = system: Zucker diabetic fatty (ZDF) rats; test: Renal function; type: in vivo, rat; conditions: 5 weeks
In short: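 ZDF rats on control or test-compound chow (0.002, 0.007, 0.0245% w/w) for 5 weeks, with lean controls. Creatinine clearance = urinary creatinine × urine volume / plasma creatinine, in µL/min. Kruskal–Wallis with Wilcoxon post hoc tests versus ZDF control.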

[5] = system: Zucker diabetic fatty (ZDF) rats; test: Plasma fructosamine in ZDF rats; type: in vivo, rat; conditions: any dose, 5‐week treatment
In short: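 ZDF rats were fed control chow or test-compound chow (0.002–0.0245% w/w) from 9 weeks of age; lean rats served as reference. K₂-EDTA blood was drawn from the caudal vein under isoflurane at baseline and after 5 weeks. It was centrifuged at 4°C, 10 min, 10 000 g, and plasma was stored at −80°C. Fructosamine was measured on a clinical chemistry analyser by a blinded experimenter.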

type‐2 diabetes patients [6] = system: type‐2 diabetes patients; parameters: species or system human; conditions: in vivo
type‐2 diabetes patients [7] = conditions: human, in vivo
[8] = Plasma pharmacokinetics in type-2 diabetes patients; type: in vivo, human; conditions: for AUC 0–24, mean / AUC 0–24, median / Cmax, mean / Cmax, median / Tmax, mean / Tmax, median / Rac_AUC 0–24 (accumulation ratio), mean / Rac_AUC 0–24 (accumulation ratio), median / Rac_C max (accumulation ratio), mean / Rac_C max (accumulation ratio), median: n 15
In short: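 Type-2 diabetes patients received 1 or 5 mg test compound orally once daily for 28 days (15 per dose cohort). Plasma was sampled at 4 and 12 h postdose on day 1, predose on days 2, 3 and 7, and 3 h postdose on days 14, 21 and 28. Samples were assayed by validated LC-MS/MS (LLOQ 5 ng/mL). Cmax, tmax, trapezoidal AUC0–24 and accumulation ratio were derived by a Bayesian population PK model built in healthy subjects.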

type‐2 diabetes patients [9] = conditions: human, in vivo; remark: listed apart in the source
type‐2 diabetes patients [10] = conditions: human, in vivo; remark: listed apart in the source
type‐2 diabetes patients [11] = conditions: human, in vivo; remark: listed apart in the source
[12] = cited from earlier work
patients = conditions: in vivo; cited from earlier work
[13] = 0.007% (w/w) in chow (intermediate)

Cc1cc(-c2nc3cnc(Oc4cccc(Cl)c4)nc3o2)cc(C)c1OCC(=O)O [SAR247799]
C (plasma concentration), mean ([1]; 0.002% (w/w) in chow (low)): 0.0944 µg/mL
C (plasma concentration), median ([1]; 0.002% (w/w) in chow (low)): 0.0917 µg/mL
AUC 0–24, mean ([1]; 0.002% (w/w) in chow (low)): 2270 ng·h/mL
AUC 0–24, median ([1]; 0.002% (w/w) in chow (low)): 2200 ng·h/mL
C (plasma concentration), mean [1, 13]: 0.423 µg/mL
C (plasma concentration), median [1, 13]: 0.432 µg/mL
AUC 0–24, mean [1, 13]: 10200 ng·h/mL
AUC 0–24, median [1, 13]: 10400 ng·h/mL
C (plasma concentration), mean ([1]; 0.0245% (w/w) in chow (high)): 4.43 µg/mL
C (plasma concentration), median ([1]; 0.0245% (w/w) in chow (high)): 4.60 µg/mL
AUC 0–24, mean ([1]; 0.0245% (w/w) in chow (high)): 106000 ng·h/mL
AUC 0–24, median ([1]; 0.0245% (w/w) in chow (high)): 110000 ng·h/mL
increase in plasma concentration, high vs intermediate dose ([1]; for a 3.5‐fold increase in dose): 10.5 fold
steady state AUC0–24h ([1]; intermediate dose): 10.2 µg/mL
steady state AUC0–24h ([1]; low dose): 2.27 µg/mL
decrease in peripheral blood lymphocytes ([2]; high dose 0.0245% (w/w) chow): 35%
effect on peripheral blood lymphocytes ([2]; intermediate dose 0.007% (w/w) chow): did not reduce lymphocytes
effect on peripheral blood lymphocytes ([2]; low dose 0.002% (w/w) chow): did not reduce lymphocytes
effect on heart rate [3]: None of the doses of SAR247799 altered heart rate
change in creatinine clearance ([4]; high dose): lesser (nonsignificant) increase
reduction in urinary protein:creatinine ratio ([4]; high dose): statistically significant
effect on urinary output ([4]; intermediate dose): significantly blunted the increase in urinary output
fractional excretion of electrolytes (Na+ and Cl−) ([4]; intermediate dose): levels similar to lean control rats
increase in creatinine clearance compared to vehicle‐treated ZDF rats ([4]; intermediate dose): 2.5 fold
reduction in urinary protein:creatinine ratio ([4]; intermediate dose): statistically significant
change in creatinine clearance ([4]; low dose): no increase
effect on urinary protein:creatinine ratio ([4]; low to high dose): dose‐dependent reduction
effect on urinary protein:creatinine ratio ([4]; lowest dose): partial effect
effect on plasma fructosamine [5]: did not alter fructosamine levels
overall effect on FMD (type‐2 diabetes patients [6]): dose‐dependent improvement in FMD
lymphocytes, mean reductions vs placebo (type‐2 diabetes patients [7]): < 8%
steady state AUC0–24h ([8]; 1‐mg/d human dose): 2.97 µg/mL
steady state AUC0–24h ([8]; 5‐mg/d human dose): 14.9 µg/mL
AUC 0–24, mean ([8]; day 1, 1 mg oral once daily): 1030 ng·h/mL
AUC 0–24, median ([8]; day 1, 1 mg oral once daily): 983 ng·h/mL
Cmax, mean ([8]; day 1, 1 mg oral once daily): 57.4 ng/mL
Cmax, median ([8]; day 1, 1 mg oral once daily): 53.8 ng/mL
Tmax, mean ([8]; day 1, 1 mg oral once daily): 2.68 h
Tmax, median ([8]; day 1, 1 mg oral once daily): 2.50 h
AUC 0–24, mean ([8]; day 1, 5 mg oral once daily): 5310 ng·h/mL
AUC 0–24, median ([8]; day 1, 5 mg oral once daily): 5310 ng·h/mL
Cmax, mean ([8]; day 1, 5 mg oral once daily): 310 ng/mL
Cmax, median ([8]; day 1, 5 mg oral once daily): 315 ng/mL
Tmax, mean ([8]; day 1, 5 mg oral once daily): 2.42 h
Tmax, median ([8]; day 1, 5 mg oral once daily): 2.50 h
accumulation ratio ([8]; day 1 to day 14, 1 and 5 mg/d): 2.5–2.9
AUC 0–24, mean ([8]; day 14, 1 mg oral once daily): 2970 ng·h/mL
AUC 0–24, median ([8]; day 14, 1 mg oral once daily): 2780 ng·h/mL
Cmax, mean ([8]; day 14, 1 mg oral once daily): 152 ng/mL
Cmax, median ([8]; day 14, 1 mg oral once daily): 147 ng/mL
Rac_AUC 0–24 (accumulation ratio), mean ([8]; day 14, 1 mg oral once daily): 2.86
Rac_AUC 0–24 (accumulation ratio), median ([8]; day 14, 1 mg oral once daily): 2.70
Rac_C max (accumulation ratio), mean ([8]; day 14, 1 mg oral once daily): 2.66
Rac_C max (accumulation ratio), median ([8]; day 14, 1 mg oral once daily): 2.50
Tmax, mean ([8]; day 14, 1 mg oral once daily): 2.24 h
Tmax, median ([8]; day 14, 1 mg oral once daily): 2.25 h
AUC 0–24, mean ([8]; day 14, 5 mg oral once daily): 14900 ng·h/mL
AUC 0–24, median ([8]; day 14, 5 mg oral once daily): 14800 ng·h/mL
Cmax, mean ([8]; day 14, 5 mg oral once daily): 779 ng/mL
Cmax, median ([8]; day 14, 5 mg oral once daily): 760 ng/mL
Rac_AUC 0–24 (accumulation ratio), mean ([8]; day 14, 5 mg oral once daily): 2.79
Rac_AUC 0–24 (accumulation ratio), median ([8]; day 14, 5 mg oral once daily): 2.73
Rac_C max (accumulation ratio), mean ([8]; day 14, 5 mg oral once daily): 2.54
Rac_C max (accumulation ratio), median ([8]; day 14, 5 mg oral once daily): 2.46
Tmax, mean ([8]; day 14, 5 mg oral once daily): 2.15 h
Tmax, median ([8]; day 14, 5 mg oral once daily): 2.25 h
Patients with TEAE: Arthropod sting (type‐2 diabetes patients [9]): 0 n (%)
Patients with TEAE: Contusion (type‐2 diabetes patients [9]): 0 n (%)
Patients with TEAE: Diarrhoea (type‐2 diabetes patients [9]): 0 n (%)
Patients with TEAE: Dyspepsia (type‐2 diabetes patients [9]): 0 n (%)
Patients with TEAE: Headache (type‐2 diabetes patients [9]): 1 (6.7%) n (%)
Patients with TEAE: Injury, poisoning and procedural complications (type‐2 diabetes patients [9]): 0 n (%)
Patients with TEAE: Leading to treatment discontinuation (type‐2 diabetes patients [9]): 0 n (%)
Patients with TEAE: Nausea (type‐2 diabetes patients [9]): 1 (6.7%) n (%)
Patients with TEAE: Oropharyngeal pain (type‐2 diabetes patients [9]): 0 n (%)
Patients with TEAE: Otitis externa (type‐2 diabetes patients [9]): 0 n (%)
Patients with TEAE: Severe AE (type‐2 diabetes patients [9]): 0 n (%)
Patients with TEAE: Skin abrasion (type‐2 diabetes patients [9]): 0 n (%)
Patients with TEAE: Traumatic haematoma (type‐2 diabetes patients [9]): 0 n (%)
Patients with TEAE: Ventricular extrasystoles (type‐2 diabetes patients [9]): 0 n (%)
tolerability (type‐2 diabetes patients [9]): well tolerated
heart rate increase (type‐2 diabetes patients [10]): no increase
heart rate, mean difference vs placebo (maximum decrease) (type‐2 diabetes patients [10]): −6.4 beats/min
mean heart rate increase (type‐2 diabetes patients [10]): 0–4 beats/min
effect on blood pressure (type‐2 diabetes patients [11]): did not affect blood pressure
elimination half‐life [12]: 32 h

CCC(CC)CC1(C(=O)Nc2ccccc2SC(=O)C(C)C)CCCCC1 [dalcetrapib]
effect on FMD and CV events (patients): neutral on both FMD and CV events
